Laboratory results taken from ChEMBL document CHEMBL5303300, “EUbOPEN Chemogenomics Library - Multiplex” (2023).
“And” between values parts separate entries of the source, which are not always exact repeats. Equal entries are not always repeated.

Columns and labels:
[1] = test system: Fibroblast; test: Multiplex assay against human fibroblast; format: toxicity, cell-based; conditions: number of replicates 2
How it was run: (§1)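 Values for tubulin, mitochondrial-mass and membrane-permeability phenotypes are per cents of cells with healthy nuclei. These cells were identified by CellPathfinder machine-learning gating of live cells that had been stained at seeding with Hoechst33342, BioTracker Green Microtubule Cytoskeleton Dye, MitoTracker Red and Annexin V Alexa Fluor 680 and imaged on a CQ1 microscope at 37°C and 5% CO2 after compound addition. The gating first set Hoechst high-intensity objects apart from normal cells, then split normal cells into healthy, pyknosed or fragmented nuclei, and pyknosed cells into mitotic or apoptotic.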

[2] = test system: U2OS; test: Multiplex assay against U2OS; format: toxicity, cell-based; conditions: human, number of replicates 2; how it was run: as §1
[3] = 12 h, 1 µM, compound concentration 1 uM
[4] = 12 h, 10 µM, compound concentration 10 uM
[5] = 24 h, 1 µM, compound concentration 1 uM
[6] = 24 h, 10 µM, compound concentration 10 uM
[7] = 48 h, 1 µM, compound concentration 1 uM
[8] = 48 h, 10 µM, compound concentration 10 uM

**Q.** Which results are given for `COC(=O)c1ccc2c(c1)NC(=O)/C2=C(\Nc1ccc(-c2nccn2C)cc1)c1ccccc1`?
**A.** Population Apoptotic (%) [1, 3]: 35% and 43%; Population Fragmented Nuclei (%) [1, 3]: 10% and 29%; Population Healthy Nuclei (%) [1, 3]: 72% and 51%; Population Hoechst High Intensity Objects (%) [1, 3]: 0%; Population Membrane Permeable-Phenotype (%) [1, 3]: 2% and 1%; Population Mitochondria Different-Phenotype (%) [1, 3]: 1% and 3%; Population Mitotic Cells (%) [1, 3]: 64% and 56%; Population Normal (%) [1, 3]: 99%; Population Pyknosed Nuclei (%) [1, 3]: 17% and 19%; Population Tubulin-Different-Phenotype (%) [1, 3]: 7% and 9%; Total Cell Count [1, 3]: 195 and 242; Population Apoptotic (%) [1, 4]: 50% and 45%; Population Fragmented Nuclei (%) [1, 4]: 21% and 17%; Population Healthy Nuclei (%) [1, 4]: 59% and 62%; Population Hoechst High Intensity Objects (%) [1, 4]: 0%; Population Membrane Permeable-Phenotype (%) [1, 4]: 13% and 9%; Population Mitochondria Different-Phenotype (%) [1, 4]: 2%; Population Mitotic Cells (%) [1, 4]: 50% and 54%; Population Normal (%) [1, 4]: 100% and 99%; Population Pyknosed Nuclei (%) [1, 4]: 18% and 19%; Population Tubulin-Different-Phenotype (%) [1, 4]: 67% and 56%; Total Cell Count [1, 4]: 317 and 270; Population Apoptotic (%) [1, 5]: 64% and 60%; Population Healthy Nuclei (%) [1, 5]: 74% and 53%; Population Hoechst High Intensity Objects (%) [1, 5]: 0%; Population Membrane Permeable-Phenotype (%) [1, 5]: 3%; Population Mitochondria Different-Phenotype (%) [1, 5]: 0%; Population Mitotic Cells (%) [1, 5]: 35% and 39%; Population Normal (%) [1, 5]: 99%; Population Pyknosed Nuclei (%) [1, 5]: 15% and 14%; Population Tubulin-Different-Phenotype (%) [1, 5]: 11% and 8%; Total Cell Count [1, 5]: 180 and 255; Population Apoptotic (%) [1, 6]: 70% and 67%; Population Fragmented Nuclei (%) [1, 6]: 24%; Population Healthy Nuclei (%) [1, 6]: 59% and 54%; Population Hoechst High Intensity Objects (%) [1, 6]: 0%; Population Membrane Permeable-Phenotype (%) [1, 6]: 5% and 6%; Population Mitochondria Different-Phenotype (%) [1, 6]: 8% and 6%; Population Mitotic Cells (%) [1, 6]: 29% and 32%; Population Normal (%) [1, 6]: 99%; Population Pyknosed Nuclei (%) [1, 6]: 16% and 21%; Population Tubulin-Different-Phenotype (%) [1, 6]: 60% and 43%; Total Cell Count [1, 6]: 317 and 264; Population Apoptotic (%) [1, 7]: 48% and 73%; Population Healthy Nuclei (%) [1, 7]: 69% and 56%; Population Hoechst High Intensity Objects (%) [1, 7]: 0%; Population Membrane Permeable-Phenotype (%) [1, 7]: 1% and 3%; Population Mitochondria Different-Phenotype (%) [1, 7]: 0%; Population Mitotic Cells (%) [1, 7]: 51% and 26%; Population Normal (%) [1, 7]: 100% and 99%; Population Pyknosed Nuclei (%) [1, 7]: 20% and 9%; Population Tubulin-Different-Phenotype (%) [1, 7]: 3% and 8%; Total Cell Count [1, 7]: 182 and 256; Population Apoptotic (%) [1, 8]: 84% and 86%; Population Fragmented Nuclei (%) [1, 8]: 22% and 26%; Population Healthy Nuclei (%) [1, 8]: 62% and 56%; Population Hoechst High Intensity Objects (%) [1, 8]: 0% and 1%; Population Membrane Permeable-Phenotype (%) [1, 8]: 5% and 6%; Population Mitochondria Different-Phenotype (%) [1, 8]: 5% and 9%; Population Mitotic Cells (%) [1, 8]: 15% and 13%; Population Normal (%) [1, 8]: 100% and 98%; Population Pyknosed Nuclei (%) [1, 8]: 14% and 17%; Population Tubulin-Different-Phenotype (%) [1, 8]: 45% and 38%; Total Cell Count [1, 8]: 302 and 261; Population Healthy Nuclei (%) [2, 3]: 70% and 88%; Population Hoechst High Intensity Objects (%) [2, 3]: 0%; Population Membrane Permeable-Phenotype (%) [2, 3]: 12% and 2%; Population Mitochondria Different-Phenotype (%) [2, 3]: 4% and 0%; Population Mitotic Cells (%) [2, 3]: 100% and 64%; Population Normal (%) [2, 3]: 100%; Population Pyknosed Nuclei (%) [2, 3]: 2% and 8%; Population Tubulin-Different-Phenotype (%) [2, 3]: 54% and 83%; Population Apoptotic (%) [2, 4]: 50% and 68%; Population Healthy Nuclei (%) [2, 4]: 43% and 77%; Population Hoechst High Intensity Objects (%) [2, 4]: 0%; Population Membrane Permeable-Phenotype (%) [2, 4]: 25% and 15%; Population Mitochondria Different-Phenotype (%) [2, 4]: 7% and 20%; Population Mitotic Cells (%) [2, 4]: 50% and 31%; Population Normal (%) [2, 4]: 100%; Population Pyknosed Nuclei (%) [2, 4]: 16% and 15%; Population Tubulin-Different-Phenotype (%) [2, 4]: 55% and 43%; Total Cell Count [2, 4]: 62 and 186; Population Apoptotic (%) [2, 5]: 84% and 57%; Population Healthy Nuclei (%) [2, 5]: 91% and 65%; Population Hoechst High Intensity Objects (%) [2, 5]: 0%; Population Membrane Permeable-Phenotype (%) [2, 5]: 2% and 11%; Population Mitochondria Different-Phenotype (%) [2, 5]: 0% and 5%; Population Mitotic Cells (%) [2, 5]: 15% and 42%; Population Normal (%) [2, 5]: 100%; Population Pyknosed Nuclei (%) [2, 5]: 5% and 13%; Population Tubulin-Different-Phenotype (%) [2, 5]: 79% and 44%; Population Apoptotic (%) [2, 6]: 58% and 68%
